# Measurements taken from publication PMC5563391 (Investigational new drugs, 2015).
# Experiment: Phase 1 pharmacokinetics of ilorasertib in plasma
# Format: in vivo, human
# Conditions: for AUC(0-t) / Cmax / Tmax / half-life / AUC(0-inf): human, plasma; for half-life: t1/2, arm D
# Method in brief: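 Arm A patients took oral test compound once weekly, in the morning, on days 1, 8 and 15 of 28-day cycles, at 10–690 mg. Plasma was sampled intensively up to 72 h after dosing on days 1 and 15. Noncompartmental analysis gave Cmax, Tmax, t½, AUCt and AUC∞, plus dose-normalized values. Results are summarized by dose level as mean ± SD, with individual values where N=1.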
# [1] = arm A, oral once weekly, first dose, 10 mg, N=3, mean ± SD
# [2] = arm A, oral once weekly, first dose, 20 mg, N=1
# [3] = arm A, oral once weekly, first dose, 40 mg, N=1
# [4] = arm A, oral once weekly, first dose, 80 mg, N=2, mean ± SD
# [5] = arm A, oral once weekly, first dose, 160 mg, N=3, mean ± SD
# [6] = arm A, oral once weekly, first dose, 240 mg, N=5, mean ± SD
# [7] = arm A, oral once weekly, first dose, 340 mg, N=3, mean ± SD
# [8] = arm A, oral once weekly, first dose, 440 mg, N=4, mean ± SD
# [9] = arm A, oral once weekly, first dose, 540 mg, N=3, mean ± SD
# [10] = arm A, oral once weekly, first dose, 640 mg, N=6, mean ± SD
# [11] = arm A, oral once weekly, first dose, 690 mg, N=1
# [12] = arm A, oral once weekly, first dose, all doses, N=32, mean ± SD
# [13] = iv, 32 mg, arm D, IV infusion, 32 mg, day 1, N=4, mean ± SD
# [14] = iv, 32 mg, arm D, IV infusion, 32 mg, day 15, N=3, mean ± SD
# [15] = po, 40 mg, arm A, oral once weekly, first dose, N=1
smiles,measurement,setting,value
Nc1ncc(-c2cnn(CCO)c2)c2scc(-c3ccc(NC(=O)Nc4cccc(F)c4)cc3)c12 [Ilorasertib],coefficient of variation for dose-normalized Cmax,"arm A, oral",approximately 66%
same,AUC0–24/D (dose-normalized AUC0–24),[1],65.8 ± 35.0 ng·h/mL/mg
same,AUC∞/D (dose-normalized AUC∞),[1],70.9 ± 37.9 ng·h/mL/mg
same,Cmax/D (dose-normalized Cmax),[1],3.74 ± 1.56 ng/mL/mg
same,AUC0–24/D (dose-normalized AUC0–24),[2],27.2 ng·h/mL/mg
same,AUC∞/D (dose-normalized AUC∞),[2],28.5 ng·h/mL/mg
same,Cmax/D (dose-normalized Cmax),[2],2.98 ng/mL/mg
same,AUC0–24/D (dose-normalized AUC0–24),[3],43.9 ng·h/mL/mg
same,AUC∞/D (dose-normalized AUC∞),[3],45.8 ng·h/mL/mg
same,Cmax/D (dose-normalized Cmax),[3],4.95 ng/mL/mg
same,AUC0–24/D (dose-normalized AUC0–24),[4],15.2 ± 5.10 ng·h/mL/mg
same,AUC∞/D (dose-normalized AUC∞),[4],15.7 ± 5.18 ng·h/mL/mg
same,Cmax/D (dose-normalized Cmax),[4],1.44 ± 4.90 ng/mL/mg
same,AUC0–24/D (dose-normalized AUC0–24),[5],19.4 ± 8.86 ng·h/mL/mg
same,AUC∞/D (dose-normalized AUC∞),[5],20.2 ± 9.28 ng·h/mL/mg
same,Cmax/D (dose-normalized Cmax),[5],1.86 ± 0.98 ng/mL/mg
same,AUC0–24/D (dose-normalized AUC0–24),[6],16.6 ± 12.4 ng·h/mL/mg
same,AUC∞/D (dose-normalized AUC∞),[6],17.5 ± 13.5 ng·h/mL/mg
same,Cmax/D (dose-normalized Cmax),[6],1.22 ± 0.59 ng/mL/mg
same,AUC0–24/D (dose-normalized AUC0–24),[7],16.9 ± 2.56 ng·h/mL/mg
same,AUC∞/D (dose-normalized AUC∞),[7],17.7 ± 2.09 ng·h/mL/mg
same,Cmax/D (dose-normalized Cmax),[7],1.74 ± 1.0 ng/mL/mg
same,AUC0–24/D (dose-normalized AUC0–24),[8],30.7 ± 17.1 ng·h/mL/mg
same,AUC∞/D (dose-normalized AUC∞),[8],32.1 ± 18.0 ng·h/mL/mg
same,Cmax/D (dose-normalized Cmax),[8],2.88 ± 1.89 ng/mL/mg
same,AUC0–24/D (dose-normalized AUC0–24),[9],10.7 ± 2.0 ng·h/mL/mg
same,AUC∞/D (dose-normalized AUC∞),[9],11.1 ± 2.28 ng·h/mL/mg
same,Cmax/D (dose-normalized Cmax),[9],0.964 ± 0.183 ng/mL/mg
same,AUC0–24/D (dose-normalized AUC0–24),[10],30.7 ± 23.1 ng·h/mL/mg
same,AUC∞/D (dose-normalized AUC∞),[10],31.7 ± 23.4 ng·h/mL/mg
same,Cmax/D (dose-normalized Cmax),[10],2.42 ± 1.57 ng/mL/mg
same,AUC0–24/D (dose-normalized AUC0–24),[11],11.7 ng·h/mL/mg
same,AUC∞/D (dose-normalized AUC∞),[11],12.3 ng·h/mL/mg
same,Cmax/D (dose-normalized Cmax),[11],1.22 ng/mL/mg
same,AUC0–24/D (dose-normalized AUC0–24),[12],26.3 ± 21.3 ng·h/mL/mg
same,AUC∞/D (dose-normalized AUC∞),[12],27.6 ± 22.7 ng·h/mL/mg
same,Cmax/D (dose-normalized Cmax),[12],2.16 ± 1.43 ng/mL/mg
same,accumulation of study drug,"arm B, between days 1 and 15, multiple doses",no apparent accumulation
same,pharmacokinetic interaction between ilorasertib and azacitidine,"arm C, oral ilorasertib with azacitidine",no apparent pharmacokinetic drug-drug interaction
same,time of peak plasma concentrations,"arm D, IV dosing",end of the 4-hour infusion
same,AUC(0-t),"iv, 32 mg, AUC0–24, arm D, IV infusion, 32 mg, day 1, N=4, mean ± SD",4980 ± 3900 ng·h/mL
same,AUC(0-t),"iv, 32 mg, AUC0–24, arm D, IV infusion, 32 mg, day 15, N=3, mean ± SD",8220 ± 9110 ng·h/mL
same,Cmax,[13],587 ± 360 ng/mL
same,Cmax,[14],414 ± 140 ng/mL
same,Tmax,[13],4.1 ± 0.3 h
same,Tmax,[14],3.9 h
same,half-life,"iv, 32 mg, IV infusion, 32 mg, day 1, N=4",6.2 ± 5.1 h
same,half-life,"iv, 32 mg, IV infusion, 32 mg, day 15, N=3",5.8 ± 20.6 h
same,AUC(0-inf),"po, 10 mg",710 ± 380 ng·h/mL
same,AUC(0-t),"po, 10 mg, AUC0–24, arm A, oral once weekly, first dose, N=3, mean ± SD",660 ± 350 ng·h/mL
same,AUC(0-inf),"po, 20 mg",570 ng·h/mL
same,Cmax,"po, 20 mg, arm A, oral once weekly, first dose, N=1",60 ng/mL
same,AUC(0-inf),"po, 40 mg",1830 ng·h/mL
same,Cmax,[15],198 ng/mL
same,Tmax,[15],3 h
same,AUC(0-inf),"po, 80 mg",1260 ± 410 ng·h/mL
same,AUC(0-t),"po, 80 mg",1220 ± 410 ng·h/mL
same,AUC(0-inf),"po, 160 mg",3240 ± 1490 ng·h/mL
same,AUC(0-inf),"po, 240 mg",4190 ± 3230 ng·h/mL
same,AUC(0-t),"po, 320 mg, AUC0–24, arm B, oral twice weekly, 320 mg, day 1, N=6, mean ± SD",29700 ± 19000 ng·h/mL
same,AUC(0-t),"po, 320 mg, AUC0–24, arm B, oral twice weekly, 320 mg, day 15, N=4, mean ± SD",30700 ± 15000 ng·h/mL
same,AUC(0-inf),"po, 340 mg",6010 ± 710 ng·h/mL
same,AUC(0-inf),"po, 440 mg",14100 ± 7940 ng·h/mL
